Laboratory results as given in ChEMBL document CHEMBL2375292, “Biaryl tetrazolyl ureas as inhibitors of endocannabinoid metabolism: modulation at the N-portion and distal phenyl ring” (Eur J Med Chem, 2013).

Columns and labels:
[1] = target: T1, Diacylglycerol lipase-alpha (Homo sapiens) (UniProt Q9Y4D2); experiment: Activation of human recombinant DAGLalpha expressed in African green monkey COS7 cells assessed as increase in anandamide level per mg of extracted lipid at 3 uM preincubated for 10 mins measured after 20 mins by LC-MS analysis (reference value: 0.16 +/- 004 pmol); type: cell-based; conditions: COS-7
T1 sequence (whole entry): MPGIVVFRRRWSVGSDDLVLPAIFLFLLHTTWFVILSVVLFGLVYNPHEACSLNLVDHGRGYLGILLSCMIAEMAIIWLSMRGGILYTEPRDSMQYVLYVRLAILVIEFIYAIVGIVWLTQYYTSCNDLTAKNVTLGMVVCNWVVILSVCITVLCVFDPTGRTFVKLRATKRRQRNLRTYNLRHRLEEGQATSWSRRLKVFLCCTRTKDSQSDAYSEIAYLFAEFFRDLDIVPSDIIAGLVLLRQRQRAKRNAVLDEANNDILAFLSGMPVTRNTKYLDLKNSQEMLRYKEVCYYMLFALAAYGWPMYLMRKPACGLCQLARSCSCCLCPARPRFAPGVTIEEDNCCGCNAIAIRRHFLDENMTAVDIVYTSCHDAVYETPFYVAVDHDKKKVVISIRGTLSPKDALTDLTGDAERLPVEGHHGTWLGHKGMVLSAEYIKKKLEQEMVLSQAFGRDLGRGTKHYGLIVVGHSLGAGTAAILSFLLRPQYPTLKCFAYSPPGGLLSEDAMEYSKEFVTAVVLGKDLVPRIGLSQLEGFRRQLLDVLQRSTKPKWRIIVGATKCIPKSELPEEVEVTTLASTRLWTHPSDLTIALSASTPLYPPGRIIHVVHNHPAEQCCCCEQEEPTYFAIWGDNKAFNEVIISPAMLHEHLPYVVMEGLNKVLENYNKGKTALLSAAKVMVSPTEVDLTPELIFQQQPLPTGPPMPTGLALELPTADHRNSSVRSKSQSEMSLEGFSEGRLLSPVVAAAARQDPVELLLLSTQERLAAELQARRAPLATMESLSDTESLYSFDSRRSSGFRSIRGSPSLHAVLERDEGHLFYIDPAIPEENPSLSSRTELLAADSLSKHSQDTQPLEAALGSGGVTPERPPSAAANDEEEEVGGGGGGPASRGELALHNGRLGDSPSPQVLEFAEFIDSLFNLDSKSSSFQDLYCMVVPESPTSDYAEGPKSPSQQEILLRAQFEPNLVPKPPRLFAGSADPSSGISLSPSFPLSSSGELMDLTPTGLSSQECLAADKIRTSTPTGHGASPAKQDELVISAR
In short: (§1)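 About 10⁶ COS-7 cells overexpressing human recombinant DAGL-α per data point. Cells were preincubated 10 min with compound, then incubated 20 min at 37 °C with vehicle or ionomycin 3 µM. They were then homogenized in CHCl₃/CH₃OH/Tris-HCl 50 mM pH 7.4 (2/1/1) containing 5 pmol each of d⁸-AEA, d⁵-2-AG and d⁴-OEA as internal standards. Results in pmol/mg lipid extracted, means ± SD, n = 4.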

[2] = target: T1, Diacylglycerol lipase-alpha (Homo sapiens); experiment: Activation of human recombinant DAGLalpha expressed in African green monkey COS7 cells assessed as increase in N-oleoylethanolamine level per mg of extracted lipid at 3 uM preincubated for 10 mins measured after 20 mins by LC-MS analysis (reference value: 1.08 +/- 0.17 pmol); type: cell-based; conditions: COS-7; in short: as §1
[3] = target: T1, Diacylglycerol lipase-alpha (Homo sapiens); experiment: (§2) Activation of human recombinant DAGLalpha expressed in African green monkey COS7 cells assessed as increase in 2-arachidonoylglycerol level per mg of extracted lipid at 3 uM preincubated for 10 mins measured after 20 mins by LC-MS analysis (reference value: 2.82 +/- 0.75 pmol); type: cell-based; conditions: COS-7; in short: as §1
[4] = target: T2, Transient receptor potential cation channel subfamily V member 1 (Homo sapiens, UniProt Q8NER1); experiment: Agonist activity at human TRPV1 receptor expressed in HEK293 cells assessed as increase in intracellular Ca2+ concentration by spectrofluorimetric analysis relative to ionomycin; type: cell-based
In short: (§3)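 HEK293 cells stably transfected with human TRPV1 or rat TRPA1 cDNA (pcDNA3, G-418 selection) were loaded 1 h at room temperature with Fluo-4-AM, washed and suspended in Tyrode's buffer pH 7.4. [Ca²⁺]i was read by stirred-cuvette spectrofluorimetry before and after adding test compound at various concentrations. Signal from untransfected cells was subtracted. Efficacy was taken as percent of ionomycin (4 µM) for TRPV1 and percent of allyl isothiocyanate (100 µM) for TRPA1; EC50 was also derived.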

[5] = target: T3, Fatty-acid amide hydrolase 1 (Rattus norvegicus, UniProt P97612); experiment: Inhibition of FAAH in rat brain membranes assessed as [14C]AEA hydrolysis to [14C]Ethanolamine after 30 mins by scintillation counting analysis; type: cell membranes
T3 sequence (P97612 whole entry): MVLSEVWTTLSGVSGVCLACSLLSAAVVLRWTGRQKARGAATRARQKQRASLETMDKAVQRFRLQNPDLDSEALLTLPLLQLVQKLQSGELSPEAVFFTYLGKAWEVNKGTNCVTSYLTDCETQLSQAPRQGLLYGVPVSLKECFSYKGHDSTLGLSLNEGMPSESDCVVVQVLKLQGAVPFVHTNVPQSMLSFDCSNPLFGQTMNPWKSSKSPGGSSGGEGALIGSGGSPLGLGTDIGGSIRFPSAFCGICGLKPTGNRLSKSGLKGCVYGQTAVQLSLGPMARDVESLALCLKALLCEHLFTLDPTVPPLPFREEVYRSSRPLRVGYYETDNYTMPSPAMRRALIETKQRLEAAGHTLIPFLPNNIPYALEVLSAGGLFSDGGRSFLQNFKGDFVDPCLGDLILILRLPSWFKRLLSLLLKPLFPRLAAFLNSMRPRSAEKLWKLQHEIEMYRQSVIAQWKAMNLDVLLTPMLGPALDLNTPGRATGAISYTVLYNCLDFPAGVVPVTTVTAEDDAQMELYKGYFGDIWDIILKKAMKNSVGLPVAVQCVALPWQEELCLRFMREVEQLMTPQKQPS
In short: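 Rat brain membranes were incubated with [¹⁴C]AEA in 50 mM Tris-HCl pH 9 for 30 min at 37 °C. Released [¹⁴C]ethanolamine in the aqueous phase was counted by scintillation after CHCl₃/CH₃OH 2/1 extraction. IC50 was the concentration giving 50% inhibition.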

[6] = target: Transient receptor potential cation channel subfamily A member 1 (Rattus norvegicus) (UniProt Q6RI86); experiment: Agonist activity at rat TRPA1 receptor expressed in HEK293 cells assessed as increase in intracellular Ca2+ concentration by spectrofluorimetric analysis relative to allyl isothiocyanate; type: cell-based; in short: as §3
[7] = target: T2, Transient receptor potential cation channel subfamily V member 1; experiment: Antagonist activity at human TRPV1 receptor expressed in HEK293 cells assessed as inhibition of capsaicin-induced intracellular Ca2+ elevation incubated for 5 mins prior to capsaicin-stimulation by spectrofluorimetric analysis; type: cell-based
In short: (§4)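 Fluo-4-loaded HEK293 cells stably expressing human TRPV1 or rat TRPA1, in Tyrode's buffer pH 7.4, received test compound in the cuvette 5 min before agonist: capsaicin 0.1 µM for TRPV1, AITC 100 µM for TRPA1. The [Ca²⁺]i rise with agonist alone was set to 100%. IC50 came from a variable-slope sigmoidal fit. Untransfected-cell signal was subtracted.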

[8] = target: T4, Transient receptor potential cation channel subfamily A member 1 (Rattus norvegicus, UniProt Q6RI86); experiment: Antagonist activity at rat TRPA1 receptor expressed in HEK293 cells assessed as inhibition of allyl isothiocyanate-induced intracellular Ca2+ elevation incubated for 5 mins prior to allyl isothiocyanate-stimulation by spectrofluorimetric analysis; type: cell-based; in short: as §4
Monoglyceride lipase = target: T5, Monoglyceride lipase (Homo sapiens, UniProt Q99685); experiment: Inhibition of MAGL (unknown origin) expressed in African green monkey COS7 cell cytosolic fraction assessed as [3H]2-AG hydrolysis to [3H]arachidonic acid after 20 mins by beta counting analysis; set-up: species or system COS-7
T5 sequence (Q99685 whole entry): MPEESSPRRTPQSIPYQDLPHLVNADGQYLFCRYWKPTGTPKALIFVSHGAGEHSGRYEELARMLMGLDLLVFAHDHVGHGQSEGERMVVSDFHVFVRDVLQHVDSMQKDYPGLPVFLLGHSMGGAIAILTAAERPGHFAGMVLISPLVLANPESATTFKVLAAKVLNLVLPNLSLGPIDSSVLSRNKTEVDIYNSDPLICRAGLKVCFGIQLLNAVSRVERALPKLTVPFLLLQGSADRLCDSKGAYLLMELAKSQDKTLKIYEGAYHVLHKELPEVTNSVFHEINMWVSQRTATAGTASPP

[9] = Selectivity ratio of IC50 for FAAH in rat brain membranes to IC50 for MAGL (unknown origin); type: cell membranes
[10] = target: T4, Transient receptor potential cation channel subfamily A member 1; experiment: Agonist activity at rat TRPA1 receptor expressed in HEK293 cells assessed as increase in intracellular Ca2+ concentration by spectrofluorimetric analysis; type: cell-based; in short: as §3
[11] = target: TRPA1 (Rattus norvegicus); experiment: Agonist activity at GDH-tagged rat TRPA1 receptor expressed in HEK293F cells assessed as increase in intracellular Ca2+ concentration by Fluo-4 spectrofluorimetric assay
[12] = target: T2, Transient receptor potential cation channel subfamily V member 1; experiment: Agonist activity at human TRPV1 receptor expressed in HEK293 cells assessed as increase in intracellular Ca2+ concentration by spectrofluorimetric analysis; type: cell-based; in short: as §3
[13] = target: T1, Diacylglycerol lipase-alpha (Homo sapiens); experiment: as §2, with “1” for “3”, “analysis in presence of ionomycin” for “analysis”; type: cell-based; conditions: COS-7
In short: (§5)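 About 10⁶ COS-7 cells overexpressing human recombinant DAGL-α per point, preincubated 10 min with test compound or not, then 20 min at 37 °C with vehicle or ionomycin 3 µM. Cells homogenized in CHCl₃/CH₃OH/Tris-HCl 50 mM pH 7.4 (2/1/1) with 5 pmol d⁸-AEA, d⁵-2-AG and d⁴-OEA as internal standards. Levels in pmol/mg lipid extracted, mean ± SD, n = 4.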

[14] = target: T1, Diacylglycerol lipase-alpha (Homo sapiens); experiment: Activation of human recombinant DAGLalpha expressed in African green monkey COS7 cells assessed as increase in N-oleoylethanolamine level per mg of extracted lipid at 1 uM preincubated for 10 mins measured after 20 mins by LC-MS analysis in presence of ionomycin (reference value: 1.08 +/- 0.17 pmol); type: cell-based; conditions: COS-7; in short: as §5
[15] = target: T1, Diacylglycerol lipase-alpha (Homo sapiens); experiment: Activation of human recombinant DAGLalpha expressed in African green monkey COS7 cells assessed as increase in anandamide level per mg of extracted lipid at 1 uM preincubated for 10 mins measured after 20 mins by LC-MS analysis in presence of ionomycin (reference value: 0.16 +/- 004 pmol); type: cell-based; conditions: COS-7; in short: as §5

T2 sequence (Q8NER1 whole entry): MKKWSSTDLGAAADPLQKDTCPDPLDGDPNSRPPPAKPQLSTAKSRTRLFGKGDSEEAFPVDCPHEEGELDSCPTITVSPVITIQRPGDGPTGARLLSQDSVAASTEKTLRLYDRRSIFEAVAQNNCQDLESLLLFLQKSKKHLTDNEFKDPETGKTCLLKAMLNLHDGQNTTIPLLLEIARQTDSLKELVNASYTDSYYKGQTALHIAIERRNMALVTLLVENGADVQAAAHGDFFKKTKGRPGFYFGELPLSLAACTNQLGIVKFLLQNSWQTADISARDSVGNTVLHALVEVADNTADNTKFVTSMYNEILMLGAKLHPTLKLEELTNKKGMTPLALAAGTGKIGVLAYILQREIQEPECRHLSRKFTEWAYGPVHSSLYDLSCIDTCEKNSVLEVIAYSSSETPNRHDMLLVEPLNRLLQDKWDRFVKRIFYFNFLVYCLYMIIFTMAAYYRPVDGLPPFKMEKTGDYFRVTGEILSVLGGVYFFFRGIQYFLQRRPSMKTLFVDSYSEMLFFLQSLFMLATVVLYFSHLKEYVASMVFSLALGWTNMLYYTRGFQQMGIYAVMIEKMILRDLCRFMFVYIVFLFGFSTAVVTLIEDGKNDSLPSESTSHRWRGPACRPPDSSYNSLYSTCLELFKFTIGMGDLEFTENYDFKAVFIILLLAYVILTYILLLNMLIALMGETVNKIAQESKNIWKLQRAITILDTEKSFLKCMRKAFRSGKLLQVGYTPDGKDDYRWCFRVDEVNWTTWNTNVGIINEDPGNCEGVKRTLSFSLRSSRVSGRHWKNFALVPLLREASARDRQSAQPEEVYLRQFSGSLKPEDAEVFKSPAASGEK
Sequence of Transient receptor potential cation channel subfamily A member 1 (Rattus norvegicus) (Q6RI86 whole entry): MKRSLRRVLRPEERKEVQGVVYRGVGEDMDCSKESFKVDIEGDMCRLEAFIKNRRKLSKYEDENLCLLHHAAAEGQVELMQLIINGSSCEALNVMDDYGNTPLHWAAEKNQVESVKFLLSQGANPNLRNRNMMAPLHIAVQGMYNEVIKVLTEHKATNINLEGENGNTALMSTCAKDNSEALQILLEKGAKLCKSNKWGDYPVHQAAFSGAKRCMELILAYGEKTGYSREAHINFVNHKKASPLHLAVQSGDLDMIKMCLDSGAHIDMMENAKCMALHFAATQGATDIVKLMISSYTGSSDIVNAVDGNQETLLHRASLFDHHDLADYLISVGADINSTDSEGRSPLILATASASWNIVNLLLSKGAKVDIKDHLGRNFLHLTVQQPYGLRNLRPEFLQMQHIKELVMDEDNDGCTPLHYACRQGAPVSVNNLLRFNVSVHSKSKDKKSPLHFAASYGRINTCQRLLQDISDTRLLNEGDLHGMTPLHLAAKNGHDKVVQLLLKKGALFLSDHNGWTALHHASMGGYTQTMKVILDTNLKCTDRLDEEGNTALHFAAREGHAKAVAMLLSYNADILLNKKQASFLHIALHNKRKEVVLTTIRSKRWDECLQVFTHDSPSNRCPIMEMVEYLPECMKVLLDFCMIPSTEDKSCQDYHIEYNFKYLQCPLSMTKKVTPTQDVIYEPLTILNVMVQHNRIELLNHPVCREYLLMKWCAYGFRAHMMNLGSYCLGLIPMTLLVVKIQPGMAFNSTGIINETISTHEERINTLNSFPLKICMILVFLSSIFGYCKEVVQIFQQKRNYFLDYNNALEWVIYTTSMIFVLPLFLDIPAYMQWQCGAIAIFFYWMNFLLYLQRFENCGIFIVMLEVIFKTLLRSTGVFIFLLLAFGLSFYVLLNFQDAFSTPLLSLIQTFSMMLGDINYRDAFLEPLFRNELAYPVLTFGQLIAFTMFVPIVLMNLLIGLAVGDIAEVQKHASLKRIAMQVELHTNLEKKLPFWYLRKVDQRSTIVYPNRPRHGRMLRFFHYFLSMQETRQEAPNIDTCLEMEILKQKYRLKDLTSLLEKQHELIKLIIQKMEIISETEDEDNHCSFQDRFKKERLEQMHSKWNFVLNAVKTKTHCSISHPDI
T4 sequence (Q6RI86 whole entry): as above

Row | SMILES | Activity [1] [pmol] | Activity [2] [pmol] | Activity [3] [pmol] | Efficacy [4] [%] | IC50 [5] [nM] | Efficacy [6] [%] | IC50 [7] [nM] | IC50 [8] [nM] | IC50 (Monoglyceride lipase) [nM] | Ratio IC50 [9] | EC50 [10] [nM] | EC50 [11] [nM] | EC50 [12] [nM] | Activity [13] [pmol] | Activity [14] [pmol] | Activity [15] [pmol]
1 | C[C@H](CCC(=O)O)C[C@H](C)C[C@H](C)C(=O)/C=C(\O)[C@H](C)C[C@H](C)C/C=C/[C@@H](C)[C@@H](O)[C@@H](C)[C@@H](O)C[C@@H]1CC[C@@](C)([C@H]2CC[C@@](C)([C@@H](C)O)O2)O1 | 0.37 | 3.99 | 15.7 |  |  |  |  |  |  |  |  |  |  |  |  | 
2 | Cc1cccc(-c2ccc(Cc3nnnn3C(=O)N(C)C)cc2)c1 |  |  |  | < 10 | 9.7 | 233 | > 100000 | 41000 | > 1000 | 39 | 32800 |  |  |  |  | 
3 | CN(C(=O)n1nnc(Cc2ccc(-c3ccccc3)cc2)n1)C1CCCCC1 |  |  |  | 33.6 | 96.3 | 45.2 | 9200 | 15400 |  |  | 150 | 150 | 250 |  |  | 
4 | CN(C)C(=O)n1nnc(Cc2ccc(-c3cccc(O)c3)cc2)n1 |  |  |  | < 10 | 12 | < 10 | > 100000 | 98900 | 10 |  |  |  |  | 413 | 7.25 | 0.41
